Test results published in ChEMBL document CHEMBL1125666, “In vitro evaluation of phosphocholine and quaternary ammonium containing lipids as novel anti-HIV agents” (J Med Chem, 1991).

What was measured:
[1] = test system: Human immunodeficiency virus 1; test: In vitro inhibition of HIV-1 plaque formation; assay type: functional, organism-based
Summary of the method: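 HIV-1 syncytial plaque assay. CEM-SS cells in log phase, washed in PBS, 50 000 per well in serum-free RPMI-1640 on poly-L-lysine-coated wells, 30 min at 37 °C, 5% CO2. Inoculated with HIV-1 (60–90 PFU). After 60 min, overlay with or without compound at serial twofold dilutions, 0.03–20.0 μM. Second overlay on day 3. Plaques counted on day 5 to give IC50. Mean ± SD, n ≥ 3, or a single experiment.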

[2] = test system: Human immunodeficiency virus 1; test: Differential selectivity measured as the ratio of CEM-SS cell growth IC50 vs HIV plaque formation IC50.; assay type: functional
Summary of the method: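 Selectivity index taken as CEM-SS growth IC50 (48 h suspension culture, [3H]thymidine uptake) divided by HIV-1 syncytial plaque IC50 (day-5 plaque count in CEM-SS monolayers, 60–90 PFU). Both IC50s come from twofold dilutions over 0.03–20.0 μM.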

[3] = test system: CEM-SS cells (Homo sapiens); test: In vitro inhibition of CEM-SS cell growth by 50 %

Row | Structure (SMILES) | IC50 [1] | Ratio [2] | IC50 [3]
1 | CCCCCCCCCCCCCCCCSCC(C[N+](C)(C)CC(O)CO)OC.[Br-] (stereo not drawn) | 0.49 µM | 4.1 | 2 µM
2 | CCCCCCCCCCCCCCCCOCC(CP(=O)([O-])OCC[n+]1ccccc1)OC (stereo not drawn) | 2.2 µM | 3.5 | 7.7 µM
3 | CCCCCCCCCCCCCCCCOCC(COP(=O)(O)OCCNC(C)(C)C)OCC (stereo not drawn) | > 5 µM | – | 10 µM
4 | CCCCCCCCCCCCCCCCOCC(COP(=O)(O)OCCNC(C)C)OCC (stereo not drawn) | > 5 µM | – | 7 µM
5 | CCCCCCCCCCCCCCCC(=O)NCC(COP(=O)([O-])OCC[N+](C)(C)C)OC (stereo not drawn) | 0.93 µM | 26.6 | 24.7 µM
6 | CCCCCCCCCCCCCCCC(=O)NCC(COP(=O)([O-])OCC[N+](C)(C)C)OCC (stereo not drawn) | 0.46 µM | 41.3 | 19 µM
7 | CCCCCCCCCCCCCCCCOCC(CN(C)CCO)OC (stereo not drawn) | 2.1 µM | 1.5 | 3.2 µM
8 | CCCCCCCCCCCCCCCCOCC(COP(=O)([O-])OCC[n+]1ccccc1)OCC (stereo not drawn) | 4.7 µM | 1.7 | 8.1 µM
9 | CCCCCCCCCCCCCCCCCCSCC(C[N+](C)(C)CCCO)OC.[I-] (stereo not drawn) | 0.41 µM | 9.8 | 4 µM
10 | CCCCCCCCCCCCCCCCOCC(C[N+](C)(C)C)OC.[Br-] (stereo not drawn) | 0.52 µM | 2.1 | 1.1 µM
11 | CCCCCCCCCCCCCCCCSCC(COP(=O)([O-])OCC[N+](C)(C)C)OCC (stereo not drawn) | 0.7 µM | 5.9 | 4.1 µM
12 | CCCCCCCCCCCCCCCCCCNC(=O)NCC(COP(=O)([O-])OCC[N+](C)(C)C)OCC (stereo not drawn) | 0.57 µM | 13.5 | 7.7 µM
13 | CCCCCCCCCCCCCCCCCCS(=O)(=O)CC(COP(=O)([O-])OCC[N+](C)(C)C)OCC (stereo not drawn) | 1.2 µM | 7.5 | 9 µM
14 | CCCCCCCCCCCCCCCCSCC(C[N+](C)(C)C)OC.[Br-] (stereo not drawn) | 0.39 µM | 13.4 | 5.3 µM
15 | CCCCCCCCCCCCCCCCOCC(CO)OCC (stereo not drawn) | > 5 µM | – | > 20 µM
16 | CCCCCCCCCCCCCCCCSCC(C[N+](C)(C)CCO)OCC.[Br-] (stereo not drawn) | 0.63 µM | 8.1 | 5.1 µM
17 | CCCCCCCCCCCCCCCCCCSCC(COP(=O)([O-])OCC[N+](C)(C)C)OC (stereo not drawn) | 0.49 µM | 7.8 | 3.8 µM
18 | CCCCCCCCCCCCCCCCCCOCC(COP(=O)([O-])OCC[N+](C)(C)C)OC (stereo not drawn) [EDELFOSINE] | 0.92 µM | 4.3 | 4 µM
19 | Cc1cn([C@H]2C[C@H](N=[N+]=[N-])[C@@H](CO)O2)c(=O)[nH]c1=O [ZIDOVUDINE] | – | – | 5.6 µM

The next lines start with results.

Row | IC50 [1] | Structure (SMILES) | Ratio [2] | IC50 [3]
20 | 0.2 µM | CCCCCCCCCCCCCCCCCCOCC[N+](C)(C)CC(O)CO.[I-] (stereo not drawn) | 14.5 | 2.9 µM
21 | 0.28 µM | CCCCCCCCCCCCCCCCSCCOP(=O)([O-])OCC[N+](C)(C)C | 27.1 | 7.6 µM
22 | 0.21 µM | CCCCCCCCCCCCCCCCOCC(C[n+]1ccccc1)OCC.[Br-] (stereo not drawn) | 5.2 | 1.1 µM
23 | 0.37 µM | CCCCCCCCCCCCCCCCSCC(C[N+](C)(C)CCO)OC.[Br-] (stereo not drawn) | 5.7 | 2.1 µM
24 | 0.28 µM | CCCCCCCCCCCCCCCCCC(=O)NCCOP(=O)([O-])OCC[N+](C)(C)C | 68.7 | 19.3 µM
25 | 0.27 µM | CCCCCCCCCCCCCCCCCCOCC(COP(=O)([O-])OCC[N+](C)(C)C)OCC (stereo not drawn) | 11.1 | 3 µM
26 | 0.38 µM | CCCCCCCCCCCCCCCCOCC[N+](C)(C)CCO.[I-] | 15.6 | 6 µM
27 | 0.24 µM | CCCCCCCCCCCCCCCCOCC[N+](C)(C)CCCO.[I-] | 6.1 | 1.5 µM
28 | 0.16 µM | CCCCCCCCCCCCCCCCCCCC(=O)NCC(COP(=O)([O-])OCC[N+](C)(C)C)OCC (stereo not drawn) | 29.4 | 4.7 µM
29 | 0.3 µM | CCCCCCCCCCCCCCCCOCC(C[N+]1(CO)CCCCC1)OCC.[I-] (stereo not drawn) | 8 | 2.4 µM
30 | 0.3 µM | CCCCCCCCCCCCCCCCCC(=O)NCC(COP(=O)([O-])OCC[N+](C)(C)C)OC (stereo not drawn) | 47.3 | 14.2 µM
31 | 0.16 µM | CCCCCCCCCCCCCCCCCC(=O)NCC(COP(=O)([O-])OCC[N+](C)(C)C)OCC (stereo not drawn) | 84.4 | 13.5 µM
